How the values were obtained:
[1] = molecular target: Ribosomal protein S6 kinase beta-1 (Homo sapiens) (UniProt P23443); test: Inhibition of P70S6K (unknown origin) using [gamma-33P]ATP assessed as residual activity at 3 uM
[2] = molecular target: Mitogen-activated protein kinase 13 (Homo sapiens) (UniProt O15264); test: Inhibition of P38d (unknown origin) using [gamma-33P]ATP assessed as residual activity at 3 uM
[3] = molecular target: Serine/threonine-protein kinase NLK (Homo sapiens) (UniProt Q9UBE8); test: Inhibition of NLK (unknown origin) using [gamma-33P]ATP assessed as residual activity at 3 uM
[4] = molecular target: Serine/threonine-protein kinase Nek1 (Homo sapiens) (UniProt Q96PY6); test: Inhibition of NEK1 (unknown origin) using [gamma-33P]ATP assessed as residual activity at 3 uM
[5] = molecular target: Cyclin-dependent kinase 5/CDK5 activator 1 (Homo sapiens) (UniProt Q00535+Q15078); test: Inhibition of CDK5/p25 (unknown origin) using [gamma-33P]ATP assessed as residual activity at 3 uM; type: protein-complex assay
Outline: (§1)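 Radiometric profiling across 288 kinases (261 wild-type, 27 mutant), run as an outsourced service. Inhibition read out as [gamma-33P]ATP incorporation into substrate.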

[6] = molecular target: Serine/threonine-protein kinase B-raf (Homo sapiens) (UniProt P15056); test: Inhibition of BRAF (unknown origin) using [gamma-33P]ATP assessed as residual activity at 3 uM; outline: as §1
[7] = tested on: MAP kinase-interacting serine/threonine-protein kinase 1 (Homo sapiens), Q9BUB5 [T385D]; test: Inhibition of MNK1 T385D mutant (unknown origin) using [gamma-33P]ATP assessed as residual activity at 3 uM
Outline: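 Contract radiometric panel screen of 288 kinases (261 wild-type, 27 mutant). Inhibition was read by [gamma-33P]ATP radioactivity incorporation.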

[8] = tested on: Proto-oncogene tyrosine-protein kinase Src (Homo sapiens), P12931 [T341M]; test: Inhibition of c-Src T341M mutant (unknown origin) using [gamma-33P]ATP assessed as residual activity at 3 uM
[9] = tested on: Mast/stem cell growth factor receptor Kit (Homo sapiens), P10721 [V560G]; test: Inhibition of c-Kit V560G mutant (unknown origin) using [gamma-33P]ATP assessed as residual activity at 3 uM
[10] = molecular target: Leucine-rich repeat serine/threonine-protein kinase 2 (Homo sapiens) (UniProt Q5S007); test: Inhibition of LRRK2 (unknown origin) using [gamma-33P]ATP assessed as residual activity at 3 uM
Outline: (§2)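 Radiometric kinase profiling service covering 288 kinases (261 wild-type, 27 mutant). Inhibition was read as incorporation from [γ-³³P]ATP.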

[11] = molecular target: Tyrosine-protein kinase Lyn (Homo sapiens) (UniProt P07948); test: Inhibition of LYN (unknown origin) using [gamma-33P]ATP assessed as residual activity at 3 uM; outline: as §2
[12] = molecular target: Mitogen-activated protein kinase 10 (Homo sapiens) (UniProt P53779); test: Inhibition of JNK3 (unknown origin) using [gamma-33P]ATP assessed as residual activity at 3 uM; outline: as §2
[13] = molecular target: Aurora kinase A (Homo sapiens) (UniProt O14965); test: Inhibition of Aurora A (unknown origin) using [gamma-33P]ATP assessed as residual activity at 3 uM; outline: as §1
[14] = molecular target: TGF-beta receptor type-1 (Homo sapiens) (UniProt P36897); test: Inhibition of ALK5 (unknown origin) using [gamma-33P]ATP assessed as residual activity at 3 uM; outline: as §1
[15] = tested on: Tyrosine-protein kinase ABL1 (Homo sapiens), P00519 [T315I]; test: Inhibition of ABL1 T315I mutant (unknown origin) using [gamma-33P]ATP assessed as residual activity at 3 uM; outline: as §1
[16] = molecular target: Death-associated protein kinase 3 (Homo sapiens) (UniProt O43293); test: Inhibition of ZIPK (unknown origin) using [gamma-33P]ATP assessed as residual activity at 3 uM
[17] = molecular target: Dual specificity protein kinase TTK (Homo sapiens) (UniProt P33981); test: Inhibition of TTK (unknown origin) using [gamma-33P]ATP assessed as residual activity at 3 uM
[18] = molecular target: Tyrosine-protein kinase SYK (Homo sapiens) (UniProt P43405); test: Inhibition of SYK (unknown origin) using [gamma-33P]ATP assessed as residual activity at 3 uM
[19] = molecular target: Ribosomal protein S6 kinase alpha-3 (Homo sapiens) (UniProt P51812); test: Inhibition of RSK2 (unknown origin) using [gamma-33P]ATP assessed as residual activity at 3 uM
[20] = molecular target: Insulin-like growth factor 1 receptor (Homo sapiens) (UniProt P08069); test: Inhibition of IGF-1R (unknown origin) using [gamma-33P]ATP assessed as residual activity at 3 uM; outline: as §2
[21] = molecular target: G protein-coupled receptor kinase 6 (Homo sapiens) (UniProt P43250); test: Inhibition of GRK6 (unknown origin) using [gamma-33P]ATP assessed as residual activity at 3 uM; outline: as §2
[22] = molecular target: Beta-adrenergic receptor kinase 1 (Homo sapiens) (UniProt P25098); test: Inhibition of GRK2 (unknown origin) using [gamma-33P]ATP assessed as residual activity at 3 uM; outline: as §2
[23] = molecular target: Tyrosine-protein kinase FRK (Homo sapiens) (UniProt P42685); test: Inhibition of FRK (unknown origin) using [gamma-33P]ATP assessed as residual activity at 3 uM; outline: as §2
[24] = molecular target: Vascular endothelial growth factor receptor 3 (Homo sapiens) (UniProt P35916); test: Inhibition of FLT4 (unknown origin) using [gamma-33P]ATP assessed as residual activity at 3 uM; outline: as §2
[25] = molecular target: Vascular endothelial growth factor receptor 1 (Homo sapiens) (UniProt P17948); test: Inhibition of FLT1 (unknown origin) using [gamma-33P]ATP assessed as residual activity at 3 uM
Outline: (§3)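 Reaction Biology HotSpot radiometric profiling panel of 288 kinases (261 wild-type, 27 mutant). Kinase activity was read out by incorporation of [γ-33P]ATP.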

[26] = molecular target: Serine/threonine-protein kinase D3 (Homo sapiens) (UniProt O94806); test: Inhibition of PRKD3 (unknown origin) using [gamma-33P]ATP assessed as residual activity at 3 uM
[27] = molecular target: cGMP-dependent protein kinase 1 (Homo sapiens) (UniProt Q13976); test: Inhibition of PKG1b (unknown origin) using [gamma-33P]ATP assessed as residual activity at 3 uM
[28] = molecular target: Protein kinase C epsilon type (Homo sapiens) (UniProt Q02156); test: Inhibition of PKCepsilon (unknown origin) using [gamma-33P]ATP assessed as residual activity at 3 uM
[29] = molecular target: Protein kinase C alpha type (Homo sapiens) (UniProt P17252); test: Inhibition of PKCa (unknown origin) using [gamma-33P]ATP assessed as residual activity at 3 uM
[30] = molecular target: Death-associated protein kinase 1 (Homo sapiens) (UniProt P53355); test: Inhibition of DAPK1 (unknown origin) using [gamma-33P]ATP assessed as residual activity at 3 uM; outline: as §3
[31] = molecular target: Serine/threonine-protein kinase pim-2 (Homo sapiens) (UniProt Q9P1W9); test: Inhibition of PIM2 (unknown origin) using [gamma-33P]ATP assessed as residual activity at 3 uM

Sequence of Cyclin-dependent kinase 5/CDK5 activator 1 (Homo sapiens) (Q00535 whole entry): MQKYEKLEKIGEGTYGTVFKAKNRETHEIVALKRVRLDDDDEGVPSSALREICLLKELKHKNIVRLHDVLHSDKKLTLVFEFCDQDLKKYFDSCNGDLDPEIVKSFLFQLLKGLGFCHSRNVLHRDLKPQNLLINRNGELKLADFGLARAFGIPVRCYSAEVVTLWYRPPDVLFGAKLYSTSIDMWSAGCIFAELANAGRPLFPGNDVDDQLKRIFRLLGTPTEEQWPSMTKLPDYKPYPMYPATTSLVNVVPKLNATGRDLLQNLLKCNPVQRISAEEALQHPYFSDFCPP
Sequence of Cyclin-dependent kinase 5/CDK5 activator 1 (Homo sapiens) (Q15078 99-307 partner limits assumed): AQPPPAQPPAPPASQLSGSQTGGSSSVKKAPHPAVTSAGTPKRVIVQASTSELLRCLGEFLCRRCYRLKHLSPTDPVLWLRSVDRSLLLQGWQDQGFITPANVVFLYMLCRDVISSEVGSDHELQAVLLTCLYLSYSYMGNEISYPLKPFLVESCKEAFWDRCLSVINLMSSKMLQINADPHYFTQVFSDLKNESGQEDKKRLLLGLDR
Sequence of Ribosomal protein S6 kinase alpha-3 (Homo sapiens) (P51812 whole entry): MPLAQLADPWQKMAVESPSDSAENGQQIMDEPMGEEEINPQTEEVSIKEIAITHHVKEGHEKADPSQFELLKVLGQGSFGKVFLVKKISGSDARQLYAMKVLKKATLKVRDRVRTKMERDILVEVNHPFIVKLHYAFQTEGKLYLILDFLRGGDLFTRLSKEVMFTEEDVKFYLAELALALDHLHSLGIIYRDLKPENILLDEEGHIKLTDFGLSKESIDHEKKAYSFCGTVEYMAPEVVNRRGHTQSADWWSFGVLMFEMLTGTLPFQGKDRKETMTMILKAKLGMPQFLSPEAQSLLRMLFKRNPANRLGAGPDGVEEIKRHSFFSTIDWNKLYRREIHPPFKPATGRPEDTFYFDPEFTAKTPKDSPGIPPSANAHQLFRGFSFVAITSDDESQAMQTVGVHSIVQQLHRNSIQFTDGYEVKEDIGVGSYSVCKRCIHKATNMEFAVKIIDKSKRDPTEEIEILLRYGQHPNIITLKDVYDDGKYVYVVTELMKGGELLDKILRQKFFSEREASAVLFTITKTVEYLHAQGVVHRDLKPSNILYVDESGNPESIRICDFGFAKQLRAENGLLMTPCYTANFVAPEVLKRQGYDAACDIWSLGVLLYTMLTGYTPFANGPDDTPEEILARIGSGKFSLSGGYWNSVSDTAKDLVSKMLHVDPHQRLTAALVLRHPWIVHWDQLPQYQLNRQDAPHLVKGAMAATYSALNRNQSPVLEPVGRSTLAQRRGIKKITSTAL
Sequence of Serine/threonine-protein kinase Nek1 (Homo sapiens) (Q96PY6 whole entry): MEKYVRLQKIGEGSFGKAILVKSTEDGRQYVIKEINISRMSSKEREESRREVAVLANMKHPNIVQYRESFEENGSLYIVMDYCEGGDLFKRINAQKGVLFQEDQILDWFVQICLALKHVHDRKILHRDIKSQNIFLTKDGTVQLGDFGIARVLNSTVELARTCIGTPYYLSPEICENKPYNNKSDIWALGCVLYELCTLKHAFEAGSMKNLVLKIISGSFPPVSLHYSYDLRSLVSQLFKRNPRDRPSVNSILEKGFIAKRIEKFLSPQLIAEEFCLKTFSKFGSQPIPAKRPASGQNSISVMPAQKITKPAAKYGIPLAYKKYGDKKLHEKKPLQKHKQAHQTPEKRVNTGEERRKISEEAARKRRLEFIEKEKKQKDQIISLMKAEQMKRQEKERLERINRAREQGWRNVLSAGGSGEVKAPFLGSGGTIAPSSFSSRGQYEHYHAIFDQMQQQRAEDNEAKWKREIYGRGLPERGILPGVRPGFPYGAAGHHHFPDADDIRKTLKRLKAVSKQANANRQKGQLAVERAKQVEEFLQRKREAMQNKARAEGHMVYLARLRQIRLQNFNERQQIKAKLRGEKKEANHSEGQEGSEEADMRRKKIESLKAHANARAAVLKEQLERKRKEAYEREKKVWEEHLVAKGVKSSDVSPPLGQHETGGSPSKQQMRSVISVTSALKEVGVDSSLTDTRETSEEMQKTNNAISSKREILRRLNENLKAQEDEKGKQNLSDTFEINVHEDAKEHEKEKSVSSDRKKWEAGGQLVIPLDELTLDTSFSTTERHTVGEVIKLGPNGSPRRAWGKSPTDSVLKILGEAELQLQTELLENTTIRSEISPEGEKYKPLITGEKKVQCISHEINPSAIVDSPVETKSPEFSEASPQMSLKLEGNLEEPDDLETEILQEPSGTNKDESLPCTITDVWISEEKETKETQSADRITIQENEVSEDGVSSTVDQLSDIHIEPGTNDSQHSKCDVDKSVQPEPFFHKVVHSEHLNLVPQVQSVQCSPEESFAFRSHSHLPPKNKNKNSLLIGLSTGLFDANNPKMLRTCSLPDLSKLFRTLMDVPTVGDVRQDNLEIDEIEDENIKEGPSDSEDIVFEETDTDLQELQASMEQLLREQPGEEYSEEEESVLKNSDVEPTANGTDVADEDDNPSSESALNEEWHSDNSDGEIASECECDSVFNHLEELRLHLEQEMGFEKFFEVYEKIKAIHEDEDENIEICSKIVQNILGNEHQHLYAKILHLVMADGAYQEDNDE
Sequence of cGMP-dependent protein kinase 1 (Homo sapiens) (Q13976 whole entry): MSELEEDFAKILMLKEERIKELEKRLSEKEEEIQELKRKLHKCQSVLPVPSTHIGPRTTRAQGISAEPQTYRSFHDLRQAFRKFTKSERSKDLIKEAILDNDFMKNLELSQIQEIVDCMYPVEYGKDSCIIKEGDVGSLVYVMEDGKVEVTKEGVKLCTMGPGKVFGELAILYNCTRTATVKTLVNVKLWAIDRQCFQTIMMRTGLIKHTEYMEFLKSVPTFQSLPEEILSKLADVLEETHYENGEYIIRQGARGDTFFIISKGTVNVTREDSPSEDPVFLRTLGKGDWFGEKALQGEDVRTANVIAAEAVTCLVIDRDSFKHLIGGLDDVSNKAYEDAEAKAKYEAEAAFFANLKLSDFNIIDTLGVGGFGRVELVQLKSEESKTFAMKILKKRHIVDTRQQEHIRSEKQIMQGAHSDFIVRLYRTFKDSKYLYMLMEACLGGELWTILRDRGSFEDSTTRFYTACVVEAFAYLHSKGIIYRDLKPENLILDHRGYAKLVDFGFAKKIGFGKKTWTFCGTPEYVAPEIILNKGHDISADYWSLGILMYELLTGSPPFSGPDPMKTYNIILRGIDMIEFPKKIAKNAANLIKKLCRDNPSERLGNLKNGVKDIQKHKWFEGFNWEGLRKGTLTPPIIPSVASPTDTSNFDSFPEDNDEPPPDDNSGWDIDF
Sequence of Serine/threonine-protein kinase B-raf (Homo sapiens) (P15056 whole entry): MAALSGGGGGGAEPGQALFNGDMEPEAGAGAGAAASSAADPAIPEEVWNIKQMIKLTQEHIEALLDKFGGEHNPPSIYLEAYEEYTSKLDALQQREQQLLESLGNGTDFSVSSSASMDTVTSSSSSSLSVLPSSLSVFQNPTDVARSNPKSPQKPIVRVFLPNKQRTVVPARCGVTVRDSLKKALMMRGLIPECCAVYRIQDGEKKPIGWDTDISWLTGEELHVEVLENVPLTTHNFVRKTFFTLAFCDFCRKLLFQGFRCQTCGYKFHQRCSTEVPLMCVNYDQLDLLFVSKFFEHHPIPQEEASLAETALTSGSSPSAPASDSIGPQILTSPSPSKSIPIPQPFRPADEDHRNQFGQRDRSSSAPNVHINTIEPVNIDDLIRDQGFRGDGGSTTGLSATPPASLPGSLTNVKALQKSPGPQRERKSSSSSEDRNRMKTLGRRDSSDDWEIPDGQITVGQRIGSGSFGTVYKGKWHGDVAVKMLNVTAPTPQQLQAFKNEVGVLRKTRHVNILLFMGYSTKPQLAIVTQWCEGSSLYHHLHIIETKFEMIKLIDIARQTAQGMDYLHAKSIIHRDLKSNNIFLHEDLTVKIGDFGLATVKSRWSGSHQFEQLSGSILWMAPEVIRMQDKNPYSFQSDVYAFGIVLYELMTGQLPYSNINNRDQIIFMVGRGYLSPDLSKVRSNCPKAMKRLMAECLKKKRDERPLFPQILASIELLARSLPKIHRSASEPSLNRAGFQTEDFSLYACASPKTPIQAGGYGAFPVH
Sequence of Ribosomal protein S6 kinase beta-1 (Homo sapiens) (P23443 whole entry, looked up): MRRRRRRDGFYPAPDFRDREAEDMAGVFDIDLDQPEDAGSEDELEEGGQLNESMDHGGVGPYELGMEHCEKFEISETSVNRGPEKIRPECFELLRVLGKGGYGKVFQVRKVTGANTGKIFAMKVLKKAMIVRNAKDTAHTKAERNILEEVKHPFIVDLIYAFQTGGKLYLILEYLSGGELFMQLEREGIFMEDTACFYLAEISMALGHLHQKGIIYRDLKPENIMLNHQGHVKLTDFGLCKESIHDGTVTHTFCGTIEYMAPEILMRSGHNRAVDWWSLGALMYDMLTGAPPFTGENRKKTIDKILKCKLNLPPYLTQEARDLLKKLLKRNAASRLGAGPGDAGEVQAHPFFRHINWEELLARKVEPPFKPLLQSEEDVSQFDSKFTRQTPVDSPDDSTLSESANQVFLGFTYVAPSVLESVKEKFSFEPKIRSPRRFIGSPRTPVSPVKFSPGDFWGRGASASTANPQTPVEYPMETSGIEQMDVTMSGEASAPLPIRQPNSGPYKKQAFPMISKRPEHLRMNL
Sequence of MAP kinase-interacting serine/threonine-protein kinase 1 (Homo sapiens), Q9BUB5 [T385D] (Q9BUB5 whole entry T385D): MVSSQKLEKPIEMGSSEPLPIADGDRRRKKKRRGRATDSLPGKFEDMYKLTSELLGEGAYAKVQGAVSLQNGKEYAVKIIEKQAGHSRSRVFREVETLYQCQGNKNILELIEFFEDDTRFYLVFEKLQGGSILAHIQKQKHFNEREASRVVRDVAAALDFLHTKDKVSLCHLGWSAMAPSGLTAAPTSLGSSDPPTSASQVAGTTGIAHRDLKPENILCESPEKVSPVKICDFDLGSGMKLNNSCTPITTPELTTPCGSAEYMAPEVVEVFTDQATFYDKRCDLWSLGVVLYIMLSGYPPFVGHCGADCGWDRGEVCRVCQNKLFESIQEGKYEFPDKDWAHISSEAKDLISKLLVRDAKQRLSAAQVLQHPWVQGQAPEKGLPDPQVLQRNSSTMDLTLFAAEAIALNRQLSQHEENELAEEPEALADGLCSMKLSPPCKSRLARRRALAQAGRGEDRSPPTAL

Activity [1]: 95% | Activity [2]: 103% | Activity [3]: 95% | Activity [4]: 87% | Activity [5]: 90% | Activity [6]: 98% | Activity [7]: 86% | Activity [8]: 77% | Activity [9]: 72% | Activity [10]: 58% | Activity [11]: 78% | Activity [12]: 102% | Activity [13]: 90% | Activity [14]: 89% | Activity [15]: 93% | Activity [17]: 74% | Activity [18]: 72% | Activity [19]: 84% | Activity [20]: 87% | Activity [21]: 97% | Activity [22]: 98% | Activity [23]: 80% | Activity [24]: 80% | Activity [25]: 89% | Activity [26]: 91% | Activity [27]: 102% | Activity [28]: 97% | Activity [29]: 86% | Activity [31]: 101%
Structure (SMILES): CCc1ccc(-c2ccc3c(c2)-c2[nH]ncc2S(=O)(=O)N3C)cc1
Activity [16]: 97% | Activity [30]: 94%
